Hits are enriched below; roughly 2.1% of the tested compounds scored in any of these assays.
SR-BI DiI inh = blocks mouse SR-BI lipid uptake from DiI-HDL. Q61009. ldlA[mSR-BI] CHO cells, DiI-HDL uptake fluorescence, 3 h. inhibition, % at 12.5 µM. 0.96% of 320,000 active. AID 488896;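 active means mean replicate inhibition of at least 70% and a set share of replicates each scoring 70 or more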;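 further: 0% = median of neutral control wells and 100% = median of positive control wells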
Target sequence (Q61009 whole entry, looked up): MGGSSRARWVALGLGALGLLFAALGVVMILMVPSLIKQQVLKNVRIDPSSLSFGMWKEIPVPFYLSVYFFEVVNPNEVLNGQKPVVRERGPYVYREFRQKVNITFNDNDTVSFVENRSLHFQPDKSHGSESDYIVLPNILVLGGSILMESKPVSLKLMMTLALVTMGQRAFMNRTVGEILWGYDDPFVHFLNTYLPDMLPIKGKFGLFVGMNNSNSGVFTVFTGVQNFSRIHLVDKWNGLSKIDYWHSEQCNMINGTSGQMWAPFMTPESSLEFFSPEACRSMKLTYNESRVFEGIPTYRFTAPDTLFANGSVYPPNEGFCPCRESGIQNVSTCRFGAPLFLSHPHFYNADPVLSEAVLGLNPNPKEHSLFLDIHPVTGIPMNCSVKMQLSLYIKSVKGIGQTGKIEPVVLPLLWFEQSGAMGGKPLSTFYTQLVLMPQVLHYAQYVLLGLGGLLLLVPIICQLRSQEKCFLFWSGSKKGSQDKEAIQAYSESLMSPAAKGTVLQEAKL
CAL PDZ FP-1 = blocks peptide binding to human CAL PDZ domain | inhibition, % at 20 µM | 0.02% of 330,000 active | Q9HD26 | purified CAL PDZ, TMR-peptide fluorescence polarization, 1 h;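 active means highest replicate inhibition of at least 40%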;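 further: plate controls were DMSO neutral control wells for no effect and unlabeled competitor peptide control wells for full effect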
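Material – purified CerCALP PDZ construct · Detection – FP readout, S and P plane fluorescence · Measure – percent inhibition from loss of millipolarization · Controls – unlabelled peptide for full inhibition, DMSO wells as neutral · Probe or stimulus – TMR-labelled reporter peptide T*-PRC34 bound in PDZ groove · Times – 1 h at RT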
ARNT TACC3 PPI = disruptors of human ARNT/TACC3 interaction; inhibition, % at 9.99 µM; 0.66% of 390,000 active; AlphaScreen His-ARNT PAS-B/GST-TACC3 binding, luminescence; TACC3 fragment carries E629A point mutation; AID 623870;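 active means mean inhibition of replicates at least 50% and at least half of replicates each reaching 50%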;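 further: 0% = complete ARNT plus TACC3 wells and 100% = ARNT alone without TACC3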
miR-122 sensor = miR-122 inhibition in Huh7 cells; AID 602342; Huh7 miR-122 Renilla luciferase sensor, 48 h; neutral wells = 0, positive control = 100; 0.3% of 340,000 active; activation (reporter increase), % at 12.5 µM;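 active means mean replicate activation score at least 90 and every replicate individually at or above 90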;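 further: higher luciferase means less miR-122 activity so hits act as miR-122 inhibitors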
CAL PDZ FP-2 = blocks peptide binding to the human CAL PDZ domain. Q9HD26. purified CAL PDZ, TMR-peptide fluorescence polarization, 1 h. inhibition, % at 24.9 µM. 0.92% of 300,000 active. AID 602252;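 active means mean inhibition of at least 30% with at least half of replicates also reaching 30%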;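 further: 0% = DMSO neutral control and 100% = excess unlabeled competitor peptide PRC23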
SR-BI uptake up = activators of SR-BI mediated HDL lipid uptake; CHO ldlA[mSR-BI] cells, DiI-HDL uptake fluorescence, 3 h; 100 = double the neutral-control signal; activation, % at 12.5 µM; 0.096% of 320,000 active; AID 504775;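 active means mean replicate activation of at least 60% and every replicate at or above 60%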;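 further: 0% = median plate neutral-control signal and 100% = twice that signal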
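Test system: SR-BI-overexpressing, LDLR-lacking CHO cells; Also added: labelled HDL, 10 µg/mL; Measured by: bottom-read cell fluorescence after medium removal, ex 550/em 595 nm; Timing: 3 h uptake period with compound, 37 °C; Buffer or medium: F12, 0.5% BSA, 25 mM HEPES; Doses: single compound concentration, delivered by pin transfer.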
Numbers without * were called inactive; ? = inconclusive; / = no result given; + = active, no number; [ ] = dose if it differs, or a comment.

SMILES	SR-BI DiI inh	CAL PDZ FP-1	ARNT TACC3 PPI	miR-122 sensor	CAL PDZ FP-2	SR-BI uptake up
Cc1noc(C)c1S(=O)(=O)N(C)C[C@@H]1Oc2c(NC(=O)c3cnccn3)cccc2C(=O)N([C@@H](C)CO)C[C@@H]1C	/	/	/	166*[16.7 µM]	/	/
CCCCC(O)(CCCC)C(=O)NN(C(=O)OC)c1ccccc1	-15	-1	-4	144*	4	15
C[C@H](NC(=O)C[C@H]1CC[C@@H](NC(=O)Cc2ccccn2)[C@@H](CO)O1)c1ccccc1	/	/	-8	3[16.7 µM]	/	/
Nc1nnc(SCC(=O)Nc2cc(S(=O)(=O)N3CCOCC3)ccc2N2CCCC2)s1	4	-3	4	4	68*	/
O=C1C=CC(=O)c2c(O)c(CO)c(CO)c(O)c21	-8	3	12*	-1	7	8
CCOc1ccccc1/C=N/NC(=O)CSc1n[nH]c(=O)[nH]c1=O	-16	-2	-1	/	/	16
CCCOc1ccc(C(=O)CCC(=O)OCC(=O)N(C)c2c(N)n(Cc3ccccc3)c(=O)[nH]c2=O)cc1	-10	1	-18	-1	38*	10
COC(=O)c1ccc2c(c1)C(C)(C)C(/C=C/c1ccc(OC)c(OC)c1OC)=[N+]2C	105*	0	5	-40	-4	-105
CC(=O)Nc1ccc(S(=O)(=O)N[C@@H](C)C(=O)OCC(=O)Nc2ccc3c(c2)OCCO3)cc1	-13	0	-33	-2	/	13
COC(=O)CSc1nc(C)cc(C)c1C#N	11	-1	-5	/	6	-11
O=c1[nH]c(Nc2ccccc2)cc2ccccc12	-8	1	28	2	0	8
CNC(=O)C[C@H]1CC[C@H]2[C@H](COc3ccc(NC(=O)c4ccc(C(F)(F)F)cc4)cc3C(=O)N2C)O1	/	/	13	4[16.7 µM]	/	/
CC(C)NC(=O)Nc1ccc2c(c1)CC(=O)N([C@@H](C)CO)C[C@H](C)[C@H](CN(C)Cc1ccc(Oc3ccccc3)cc1)O2	/	/	33	6[16.7 µM]	/	/
COn1c(SCC(N)=O)nc2ccccc2c1=O	-16	-2	-4	7	-1	16
COc1ccc2nc(NN=C(C)c3ccccn3)cc(C)c2c1	31	-1	70*	-16	5	-31
COc1ccc(NC(=O)c2cc(-c3ccccc3)nc3c2c(C)nn3-c2ccccc2)c(OC)c1	88*	-2	/	/	-1	-88
COc1ccc(-c2nc(CS(=O)CC(=O)NC(C)CCc3ccccc3)c(C)o2)cc1OC (stereo not drawn)	49	0	-3	6	45*	-49
COc1cccc(C(=O)/C=C/Nc2cc(C)ccc2O)c1	92*	-1	5	-8	0	-92
CCOc1ccc(/C=C2/C(=N)N3OC(C)=CC3=NC2=O)cc1OC	-86	-2	2	-14	1	86*
C[C@@H]1CN([C@H](C)CO)C(=O)Cc2cc(NC(=O)Cc3ccccc3)ccc2O[C@@H]1CN(C)Cc1ccc(Oc2ccccc2)cc1	/	/	1	-14[16.7 µM]	/	/
O=C(O)CCCNc1cc(N2CCN(C(=O)c3ccco3)CC2)c2noc3c2c1C(=O)c1ccccc1-3	3	1	46*	-1	-11	-3
COc1ccc(/C(=N/Nc2ncnc3ccccc23)C(=O)O)cc1	-16	0	60*	10	11	16
O=C(COC(=O)CN1C(=O)c2ccccc2C1=O)Nc1ccc(S(=O)(=O)N2CCCC2)cc1	-9	/	4	-12	35*	9
CC(C)CNC(=O)C(=O)NC1CCCC1	-64	-5	-3	-2	-2	?
CC(C)(C)NS(=O)(=O)c1ccc(NC(=O)C2CCCCC2)cc1	23	-1	1	-6	/	-23
SMILES	SR-BI DiI inh	CAL PDZ FP-1	ARNT TACC3 PPI	miR-122 sensor	CAL PDZ FP-2	SR-BI uptake up
O=C(N/N=C1/CCS(=O)(=O)c2ccc(F)cc21)c1cccnc1	1	0	-8	-1	/	-1
O=C(C1CCC1)N1C[C@@H]2[C@H](c3ccccc31)[C@@H](CO)N2C(=O)Cc1ccccn1	/	/	13	-10[16.7 µM]	/	/
COc1cccc(/C=N/NC(=O)C(=O)Nc2ccccc2OC(F)(F)C(F)F)c1O	110*	-3	3	/	2	-110
COc1ccc(Nc2cc(C(=O)N3CCc4ccccc4C3)c3ccccc3n2)c(OC)c1	78*	-1	/	52	-1	-78
Cc1sc2nc(COC(=O)c3cccc(S(=O)(=O)N(C)c4ccccc4)c3)[nH]c(=O)c2c1C	/	-1	4	-13	-5	/
COc1ccc(OC)c(NC(=O)c2cccc(C)c2[N+](=O)[O-])c1	73*	0	-2	/	-4	-73
C[C@H](CO)N1C[C@H](C)[C@@H](CN(C)C(=O)c2ccncc2)OCCCC[C@H](C)Oc2ccc(NC(=O)Cc3ccccc3)cc2C1=O	/	/	+	10[16.7 µM]	/	/
COc1ccc(CCNC(=O)Cn2cnc3sc(C)c(-c4ccc(F)cc4)c3c2=O)cc1OC	36	-2	-8	/	/	-36
CCOC(=O)C1=C(O)/C(=C/c2cc(OC)c(O)c(OC)c2)SC1=Nc1ccc(OC)cc1	86*	0	/	/	1	-86
C=CCNC(=O)NC(=O)c1csc([N+](=O)[O-])c1	-17	-1	-48	-4	4	17
COc1ccccc1C(=O)N/N=C/C(C)=C/c1ccccc1	9	8	2	-2	35*	-9
COCCCNC(=O)CN(c1cccc(Cl)c1C)S(C)(=O)=O	-29	-1	-1	-2	0	29
O=C(Nc1cccc(Cl)c1)N[C@@H]1CC[C@@H](CCNC(=O)C2CCCC2)O[C@@H]1CO	/	/	-2	3[16.7 µM]	/	/
Cc1ccc(NC2=Nc3ccccc3N3C2=Nc2c(c(C)nn2-c2ccccc2)C3c2ccc(O)c(O)c2)cc1 (stereo not drawn)	119*	0	-3	1	-3	-119
CCCNC(=O)Nc1ccc2c(c1)OC[C@@H](C)N(C(=O)C1CCCC1)C[C@@H](C)[C@H](OC)CN(C)C2=O	/	/	/	0[16.7 µM]	/	/
O=C(C[C@H]1C=C[C@H](NC(=O)c2ccccn2)[C@@H](CO)O1)NCc1cccc(F)c1	/	/	-1	/	/	/
COCC#Cc1cnc2c(c1)C(=O)N([C@@H](C)CO)C[C@@H](C)[C@H](CN(C)C(=O)C1CCC1)O2	/	/	-7	-2[16.7 µM]	/	/
COc1cccc(OC)c1C(=O)Nc1ccc2c(c1)N(S(=O)(=O)c1cccs1)CCC2	77*	-4	0	9	-5	-77
COCCCNC(=O)Cc1c(C)c2c(cc(C)c3c(C(C)(C)C)coc32)oc1=O	27	-3	-13	90*	-4	-27
C[C@@H]1CN([C@@H](C)CO)C(=O)c2cc(NC(=O)Nc3ccc(F)cc3)ccc2O[C@@H](C)CCCCO[C@H]1CN(C)Cc1ccc(Cl)c(Cl)c1	/	/	48*	0[16.7 µM]	/	/
C[C@@H]1CN([C@@H](C)CO)C(=O)c2cccc(NC(=O)Nc3ccc4c(c3)OCO4)c2O[C@@H]1CN(C)C	/	/	-5	-1[16.7 µM]	/	/
C[C@@H]1CN([C@@H](C)CO)S(=O)(=O)c2ccc(C3=CCCCC3)cc2O[C@@H]1CN(C)S(=O)(=O)c1cn(C)cn1	/	/	-6	31[16.7 µM]	/	/
CSc1ccc(C(C(C(=O)c2cccs2)N2CCOCC2)N2CCOCC2)cc1 (stereo not drawn)	-65	-2	1	-1	-5	65*
COc1cccc(C(=O)Nc2ccc3c(c2)OC[C@@H](C)N(CC2CC2)C[C@H](C)[C@@H](OC)CN(C)C3=O)c1	/	/	33	-2[16.7 µM]	/	/

Screening results (PubChem BioAssay)
